Paper PMC11364517 (Neuron, 2024)

How the values were obtained:
GRABNE2m [1] = assay: Ligand selectivity of GRABNE2m expressed in HEK293T cells; type: cell-based; settings: for fluorescence response of GRABNE2m to the ligand: HEK293T cells, trace amines and NE metabolites in full doses (Fig. S2C, S2D)
GRABNE2h [2] = assay: Ligand selectivity of GRABNE2h expressed in HEK293T cells; type: cell-based; settings: for fluorescence response of GRABNE2h to the ligand: HEK293T cells, trace amines and NE metabolites in full doses (Fig. S2C, S2D)
GRABNE2h [3] = settings: read-out: apparent affinity values (EC50); n = 3
GRABNE2m [4] = settings: read-out: apparent affinity values (EC50); n = 3
[5] = tested on: optogenetically evoked NE release in the LC; assay: Fiber photometry in the LC of freely moving TH-Cre mice during optogenetic; type: in vivo; settings: i.p. injection; GRABNE2m and GRABNE2h
Procedure, shortened: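 Mice received hSyn-GRABNE2m or NE2h AAV plus Cre-dependent C1V1-YFP AAV (1 × 10¹³ genomic copies per ml) in the LC at 100 nl/min, 500 nl, under Avertin (500 mg/kg i.p.) or 1.5% isoflurane. LC fibres (105/125 μm) were implanted four weeks later. Photometry used a 473-nm laser, 25 μW at the fibre tip. Test compound was given i.p.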

Row | SMILES | fluorescence response of GRABNE2m to the ligand (GRABNE2m [1]) | fluorescence response of GRABNE2h to the ligand (GRABNE2h [2]) | other results
1 | COc1cc(C(O)CO)ccc1O (stereo not shown) [3-methoxy-4-hydroxyphenylglycol] | not respond | not respond | 
2 | NCCc1ccc(O)c(O)c1 [DA, dopamine] |  |  | EC50 (GRABNE2h [3]): 9 µM; EC50 (GRABNE2m [4]): 20 µM
3 | Fc1ccc(C(OCCN2CCN(CCCc3ccccc3)CC2)c2ccc(F)cc2)cc1 [GBR-12909] |  |  | effect on decay kinetics of the optogenetically evoked response [5]: no effect
4 | NC[C@H](O)c1ccc(O)c(O)c1 [NE, norepinephrine] |  |  | EC50 (GRABNE2h [3]): 0.19 µM; EC50 (GRABNE2m [4]): 0.38 µM
5 | CC(=O)OCC[N+](C)(C)C [acetylcholine] | do not respond | do not respond | 
6 | Nc1ncnc2c1ncn2[C@@H]1O[C@H](CO)[C@@H](O)[C@H]1O [adenosine] | do not respond | do not respond | 
7 | CCc1cc(Cl)c(OC)c(C(=O)NC[C@@H]2CCCN2CC)c1O [eticlopride] |  |  | effect on decay kinetics of the optogenetically evoked response [5]: no effect
8 | N[C@@H](CCC(=O)O)C(=O)O [glutamate, L-Glutamic acid] | do not respond | do not respond | 
9 | NCCc1c[nH]cn1 [histamine] | do not respond | do not respond | 
10 | CC(C)NCC(O)c1ccc(O)c(O)c1 (stereo not shown) [isoprenaline] | do not respond | do not respond | 
11 | COc1cc(C(O)CN)ccc1O (stereo not shown) [normetanephrine] | not respond | not respond | 
12 | NCC(O)c1ccc(O)cc1 (stereo not shown) [octopamine] | not respond | not respond | 
13 | NCCc1ccccc1 [phenethylamine] | not respond | not respond | 
14 | NCCc1c[nH]c2ccc(O)cc12 [serotonin] | do not respond | do not respond | 
15 | NCCc1ccc(O)cc1 [tyramine] | not respond | not respond | 
16 | COc1cc(C(O)C(=O)O)ccc1O (stereo not shown) [vanillylmandelic acid] | not respond | not respond | 
17 | COC(=O)[C@@H]1[C@H]2C[C@H]3c4[nH]c5ccccc5c4CCN3C[C@@H]2CC[C@@H]1O [yohimbine] |  |  | block of the NE-induced response of GRABNE2m (GRABNE2m [1]; HEK293T cells (Fig. S2D)): blocked; block of the NE-induced response of GRABNE2h (GRABNE2h [2]; HEK293T cells (Fig. S2D)): blocked
18 | NCCCC(=O)O [γ-aminobutyric acid] | do not respond | do not respond | 
